Source: ChEMBL document CHEMBL2203205 (Eur J Med Chem, 2012)
pIC50: −log10 of the molar value.

How the values were obtained:
[1] = molecular target: 5-hydroxytryptamine receptor 1B (Homo sapiens, UniProt P28222); experiment: Inhibition of 5HT1B receptor
Method in brief: (§1)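 Radioligand competition binding, run first as a single-concentration broad screen at […], then as concentration-response for follow-up targets, with the reference compound tested in parallel. Specific binding is total minus binding in excess unlabelled ligand, expressed as % of control specific binding. IC50 and Hill coefficient come from non-linear Hill-equation regression of competition curves built from mean replicate values.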

[2] = molecular target: T1, Muscarinic acetylcholine receptor M1 (Homo sapiens, UniProt P11229); experiment: Inhibition of muscarinic M1 receptor; method in brief: as §1
T1 sequence (P11229 whole entry): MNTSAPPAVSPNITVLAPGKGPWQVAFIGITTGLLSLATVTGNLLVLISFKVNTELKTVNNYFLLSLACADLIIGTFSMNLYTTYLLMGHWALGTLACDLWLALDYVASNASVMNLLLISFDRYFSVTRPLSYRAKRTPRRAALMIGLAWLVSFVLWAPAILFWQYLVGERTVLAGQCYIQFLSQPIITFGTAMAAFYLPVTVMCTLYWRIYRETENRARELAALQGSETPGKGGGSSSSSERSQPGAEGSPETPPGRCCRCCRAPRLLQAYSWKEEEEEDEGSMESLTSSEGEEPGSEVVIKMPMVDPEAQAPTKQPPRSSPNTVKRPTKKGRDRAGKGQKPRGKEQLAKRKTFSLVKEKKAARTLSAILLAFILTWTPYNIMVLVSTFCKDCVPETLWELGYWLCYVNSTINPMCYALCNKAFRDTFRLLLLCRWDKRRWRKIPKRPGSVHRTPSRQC

[3] = Half life in Sprague-Dawley rat at 10 mg/kg, po; format: ADME, organism-based; design: dose 10 mg/kg, route oral; settings: in vivo
Method in brief: (§2)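 Male Sprague-Dawley rats dosed intravenously (3 mg/kg) and orally (10 mg/kg). PK parameters came from non-compartmental analysis of plasma concentration vs time curves.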

[4] = molecular target: T2, Alpha-2C adrenergic receptor (Homo sapiens, UniProt P18825); experiment: Inhibition of alpha2C adrenergic receptor; method in brief: as §1
T2 sequence (P18825 whole entry): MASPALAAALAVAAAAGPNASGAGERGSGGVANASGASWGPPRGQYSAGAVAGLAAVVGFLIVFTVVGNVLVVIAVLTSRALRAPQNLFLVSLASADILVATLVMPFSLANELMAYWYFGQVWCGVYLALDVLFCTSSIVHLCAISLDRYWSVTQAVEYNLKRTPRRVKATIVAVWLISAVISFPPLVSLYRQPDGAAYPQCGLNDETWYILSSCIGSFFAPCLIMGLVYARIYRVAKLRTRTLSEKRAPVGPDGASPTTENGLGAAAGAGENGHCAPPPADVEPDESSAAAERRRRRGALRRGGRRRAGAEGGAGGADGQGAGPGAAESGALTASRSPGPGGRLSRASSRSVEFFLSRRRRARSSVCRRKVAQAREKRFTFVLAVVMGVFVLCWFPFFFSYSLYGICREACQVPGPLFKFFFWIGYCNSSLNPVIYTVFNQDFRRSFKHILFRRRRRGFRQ

[5] = molecular target: T3, Voltage-gated inwardly rectifying potassium channel KCNH2 (Homo sapiens, UniProt Q12809); experiment: Inhibition of human recombinant ERG expressed in HEK293 cells after 5 to 10 mins by conventional whole-cell patch clamp assay; format: cell-based
Method in brief: (§3)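 Conventional whole-cell patch clamp on HEK-293 cells stably expressing hERG, cultured 1–7 days in DMEM/GlutaMax-1 + 10% FBS on collagen-coated dishes. Holding potential was −80 mV. Compound was superfused 5–10 min per concentration at rt (22–24 °C). Tail current amplitude was measured before and after superfusion. IC50 came from a logistic fit of the concentration-response.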

[6] = Clearance in Sprague-Dawley rat at 3 mg/kg, iv; format: ADME, organism-based; design: dose 3 mg/kg, route intravenous; settings: in vivo; method in brief: as §2
[7] = Oral bioavailability in Sprague-Dawley rat at 10 mg/kg; format: ADME, organism-based; settings: in vivo; method in brief: as §2
[8] = molecular target: T4, Alpha-2A adrenergic receptor (Homo sapiens, UniProt P08913); experiment: Inhibition of alpha2A adrenergic receptor; method in brief: as §1
T4 sequence (P08913 whole entry): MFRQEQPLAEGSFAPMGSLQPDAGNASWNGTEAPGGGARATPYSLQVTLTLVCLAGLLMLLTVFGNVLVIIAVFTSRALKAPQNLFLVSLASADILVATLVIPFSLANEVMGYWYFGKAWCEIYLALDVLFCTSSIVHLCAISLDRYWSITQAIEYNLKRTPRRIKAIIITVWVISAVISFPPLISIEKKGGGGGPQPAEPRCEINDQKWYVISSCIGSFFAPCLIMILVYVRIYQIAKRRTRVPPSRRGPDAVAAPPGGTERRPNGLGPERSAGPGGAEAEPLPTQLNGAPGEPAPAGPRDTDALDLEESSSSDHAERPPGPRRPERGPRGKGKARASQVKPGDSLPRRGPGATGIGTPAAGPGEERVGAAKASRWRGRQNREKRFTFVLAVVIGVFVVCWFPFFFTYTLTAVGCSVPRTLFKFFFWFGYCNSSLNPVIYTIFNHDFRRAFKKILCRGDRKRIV

[9] = molecular target: T3, Voltage-gated inwardly rectifying potassium channel KCNH2; experiment: Inhibition of human recombinant ERG expressed in HEK293 cells up to 100 uM after 5 to 10 mins by conventional whole-cell patch clamp assay; format: cell-based; method in brief: as §3
Rattus norvegicus = experiment: Analgesic activity in rat L5 and L6 spinal nerve ligation model assessed as reversal of thermal hyperalgesia at 30 mg/kg, ip after 60 mins; format: functional; settings: route intraperitoneal
[10] = molecular target: T5, Alpha-1D adrenergic receptor (Homo sapiens, UniProt P25100); experiment: Inhibition of alpha1D adrenergic receptor; method in brief: as §1
T5 sequence (P25100 whole entry): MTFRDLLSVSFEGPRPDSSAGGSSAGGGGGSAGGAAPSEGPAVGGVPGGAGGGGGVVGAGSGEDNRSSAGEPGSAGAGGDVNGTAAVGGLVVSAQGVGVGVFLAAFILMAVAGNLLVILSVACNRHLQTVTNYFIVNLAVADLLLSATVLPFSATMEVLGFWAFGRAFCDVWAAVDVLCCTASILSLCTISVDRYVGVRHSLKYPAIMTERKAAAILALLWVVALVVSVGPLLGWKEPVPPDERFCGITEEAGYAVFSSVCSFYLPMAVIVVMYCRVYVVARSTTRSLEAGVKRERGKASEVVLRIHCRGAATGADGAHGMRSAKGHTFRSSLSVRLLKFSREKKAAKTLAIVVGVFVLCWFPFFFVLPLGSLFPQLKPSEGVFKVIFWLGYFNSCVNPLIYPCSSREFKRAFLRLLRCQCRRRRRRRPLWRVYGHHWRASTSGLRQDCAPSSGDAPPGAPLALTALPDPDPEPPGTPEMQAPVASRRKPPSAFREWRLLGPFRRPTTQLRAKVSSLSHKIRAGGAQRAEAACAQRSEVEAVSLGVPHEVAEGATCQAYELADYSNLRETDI

[11] = molecular target: Muscarinic acetylcholine receptor M3 (Homo sapiens, UniProt P20309); experiment: Inhibition of muscarinic M3 receptor; method in brief: as §1
[12] = molecular target: T3, Voltage-gated inwardly rectifying potassium channel KCNH2; experiment: Displacement of [3H]astemizole from human recombinant ERG expressed in HEK293 cells; format: cell-based
Method in brief: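 Binding was run in human recombinant HEK-293 cells with [3H]astemizole at 2 nM, incubated 75 min at 22 °C, with astemizole as reference. Nonspecific binding was taken with excess unlabelled ligand. Results were given as percent inhibition of control specific binding.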

[13] = Cmax in Sprague-Dawley rat at 10 mg/kg, po; format: ADME, organism-based; design: dose 10 mg/kg, route oral; settings: in vivo; method in brief: as §2

T3 sequence (Q12809 whole entry, the tested form may be a part): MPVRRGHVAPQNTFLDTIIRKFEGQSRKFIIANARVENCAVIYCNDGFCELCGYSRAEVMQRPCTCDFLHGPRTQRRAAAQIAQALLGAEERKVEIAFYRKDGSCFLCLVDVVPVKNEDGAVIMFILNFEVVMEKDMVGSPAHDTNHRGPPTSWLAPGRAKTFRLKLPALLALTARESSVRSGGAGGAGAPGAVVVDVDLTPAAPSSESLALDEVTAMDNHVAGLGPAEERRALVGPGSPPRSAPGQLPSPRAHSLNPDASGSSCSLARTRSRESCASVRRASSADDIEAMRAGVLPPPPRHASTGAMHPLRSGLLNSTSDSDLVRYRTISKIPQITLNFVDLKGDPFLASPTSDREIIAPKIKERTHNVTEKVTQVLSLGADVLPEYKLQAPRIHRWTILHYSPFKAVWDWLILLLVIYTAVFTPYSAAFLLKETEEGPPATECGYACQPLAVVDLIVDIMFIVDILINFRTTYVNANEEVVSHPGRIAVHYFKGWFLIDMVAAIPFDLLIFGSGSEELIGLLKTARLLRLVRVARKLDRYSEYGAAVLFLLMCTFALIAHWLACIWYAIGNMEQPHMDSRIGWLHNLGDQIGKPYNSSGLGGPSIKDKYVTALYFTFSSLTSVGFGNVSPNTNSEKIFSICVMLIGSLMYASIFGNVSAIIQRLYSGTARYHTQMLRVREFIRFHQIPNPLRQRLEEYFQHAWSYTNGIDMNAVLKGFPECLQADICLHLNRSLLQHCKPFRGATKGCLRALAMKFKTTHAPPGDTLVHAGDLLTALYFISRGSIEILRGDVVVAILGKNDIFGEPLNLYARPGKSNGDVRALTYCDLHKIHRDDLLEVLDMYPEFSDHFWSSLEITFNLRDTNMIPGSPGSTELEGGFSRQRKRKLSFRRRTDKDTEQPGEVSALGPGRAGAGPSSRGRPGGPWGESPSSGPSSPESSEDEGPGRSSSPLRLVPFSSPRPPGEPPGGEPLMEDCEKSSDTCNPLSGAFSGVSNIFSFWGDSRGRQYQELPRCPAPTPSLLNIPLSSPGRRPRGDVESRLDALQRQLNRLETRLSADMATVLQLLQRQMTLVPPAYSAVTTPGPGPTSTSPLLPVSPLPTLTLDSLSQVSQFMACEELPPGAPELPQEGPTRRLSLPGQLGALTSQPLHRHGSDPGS
5-hydroxytryptamine receptor 1B, sequence (P28222 whole entry): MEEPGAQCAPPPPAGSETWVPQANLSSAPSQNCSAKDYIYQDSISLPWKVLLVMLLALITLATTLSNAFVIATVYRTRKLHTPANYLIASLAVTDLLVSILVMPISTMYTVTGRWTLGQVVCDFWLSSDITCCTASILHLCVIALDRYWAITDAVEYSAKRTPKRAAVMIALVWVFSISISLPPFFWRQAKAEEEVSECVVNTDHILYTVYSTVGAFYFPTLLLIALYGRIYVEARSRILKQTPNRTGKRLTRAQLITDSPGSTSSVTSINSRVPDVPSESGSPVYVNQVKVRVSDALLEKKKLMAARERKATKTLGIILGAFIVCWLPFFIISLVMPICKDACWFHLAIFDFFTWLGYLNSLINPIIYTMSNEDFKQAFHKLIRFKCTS
Muscarinic acetylcholine receptor M3, sequence (P20309 whole entry): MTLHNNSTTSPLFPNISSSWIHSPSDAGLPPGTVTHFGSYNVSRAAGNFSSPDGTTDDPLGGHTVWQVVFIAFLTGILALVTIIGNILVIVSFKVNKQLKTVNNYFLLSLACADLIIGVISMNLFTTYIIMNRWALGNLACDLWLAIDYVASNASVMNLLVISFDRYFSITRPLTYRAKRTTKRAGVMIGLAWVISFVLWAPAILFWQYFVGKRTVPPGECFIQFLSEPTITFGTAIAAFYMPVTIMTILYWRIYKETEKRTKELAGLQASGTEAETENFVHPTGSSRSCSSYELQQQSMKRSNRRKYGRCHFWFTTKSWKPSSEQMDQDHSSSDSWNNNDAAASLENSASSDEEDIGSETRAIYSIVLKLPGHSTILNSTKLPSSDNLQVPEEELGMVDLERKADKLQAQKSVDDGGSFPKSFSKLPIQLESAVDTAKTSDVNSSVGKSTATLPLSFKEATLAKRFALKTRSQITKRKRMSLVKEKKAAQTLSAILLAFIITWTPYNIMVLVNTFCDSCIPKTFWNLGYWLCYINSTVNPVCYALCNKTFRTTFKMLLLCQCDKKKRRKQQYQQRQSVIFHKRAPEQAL

- pIC50 [1]: 5.66
- pIC50 [2]: 5.07
- half-life [3]: 12 h
- pIC50 [4]: 4.96
- clearance [6]: 420 mL/min/kg
- bioavailability [7]: 91%
- pIC50 [8]: 4.62
- pIC50 [10]: 5.66
- pIC50 [11]: 5.35
- Cmax [13]: 101 ng/mL
Compound: N=C(Nc1ccc2c(c1)CCN2C1CCNCC1)c1cccs1
- pIC50 [5]: < 4.00
- inhibition (INH) [9]: Not Active
- Activity (Rattus norvegicus): 71%
- pIC50 [12]: 3.80
